Data reported in publication PMC4780725 (Drug Design, Development and Therapy, 2016).

Experiments:
GES-1 cells = test: MTT cell viability assay, GES-1 normal gastric mucosa epithelial cells; assay type: cell-based; conditions: Homo sapiens, GES1, 72 h, read-out: IC50 values of compounds on cells, GES-1
Summary of the method: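 GES-1 cells were grown in RPMI-1640 with 10% FBS at 37°C and 5% CO2, seeded at ~5,000 cells/well, then exposed for 72 h to 0.096, 0.48, 2.4, 12 and 60 µM compound. MTT was added for 4 h, formazan dissolved in DMSO, and absorbance read at 490 nm. Inhibition was calculated against the DMSO control, and IC50 is the concentration giving 50% inhibition. At least three independent experiments were run.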

[1] = Stability in phosphate buffer by UV-visible absorption spectra; assay type: physicochemical; conditions: phosphate buffer pH 7.4, 250 to 600 nm, every 5 minutes for more than 25 minutes
Summary of the method: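 Test compound was dissolved and diluted in DMSO, then mixed into phosphate buffer at pH 7.4. Optical density from 250 to 600 nm was recorded every 5 min for more than 25 min.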

[2] = test system: NF-κB activation induced by TNF-α in SGC-7901 cells; test: Western blot of TNF-α-induced NF-κB activation; assay type: cell-based, human; conditions: SGC-7901, 10 µM, 60 minutes pretreatment, TNF-α 1 ng/mL 15 minutes
Summary of the method: (§1)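 SGC-7901 or BGC-823 cells were pretreated 60 min with DMSO, test compound (5, 10 or 20 µM) or a reference NF-κB inhibitor (20 µM), then stimulated with TNF-α 1 ng/mL for 15 min. Whole-cell lysates were cleared at 12,000× g, 4°C, 10 min, and equal protein run on SDS-PAGE. Blots were probed overnight for p-IKK, IκB-α and p-IκB-α, then with HRP secondaries 1 h at 37°C. Densitometry normalised to IKK and GAPDH, respectively.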

[3] = test system: NF-κB activation induced by TNF-α in BGC-823 cells; test: Western blot of TNF-α-induced NF-κB activation; assay type: cell-based, human; conditions: BGC-823, 10 µM, 60 minutes pretreatment, TNF-α 1 ng/mL 15 minutes
Summary of the method: as §1

[4] = test system: p65 nuclear translocation in SGC-7901 cells; test: p65 nuclear translocation, Western blot of nuclear extracts, SGC-7901; assay type: cell-based, human; conditions: SGC-7901, pretreatment 60 minutes, TNF-α 1 ng/mL 60 minutes
Summary of the method: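 SGC-7901 cells were pretreated for 60 min with test compound (10 or 20 µM), a reference NF-κB inhibitor or DMSO, then stimulated with TNF-α at 1 ng/mL for 60 min. Cells were trypsinized and washed thrice in ice-cold PBS. Cytoplasmic extract came from Buffer A (10 min on ice) plus Buffer B (1 min) and a 16,000× g spin for 5 min; nuclear extract from the pellet in Buffer C for 40 min on ice. Nuclear p65 was normalized to Lamin B and cytoplasmic p65 to GAPDH.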

[5] = test system: p65 nuclear translocation in SGC-7901 cells; test: p65 nuclear translocation, immunofluorescence, SGC-7901; assay type: cell-based, human; conditions: SGC-7901, 20 µM, 1 hour before TNF-α
Summary of the method: (§2)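 Cells were pretreated 60 min with DMSO, test compound (20 µM) or a reference NF-κB inhibitor (20 µM), then stimulated with TNF-α 1 ng/mL for 60 min. After an ice-cold PBS wash, cells were fixed 10 min at room temperature and blocked 1 h. They were incubated overnight at 4°C with rabbit anti-p65, then anti-rabbit Cy3 for 1 h in the dark, and DAPI for 5 min. Fluorescence microscopy at 20×10; p65 red and nuclei blue in merged images.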

[6] = test system: p65 nuclear translocation in BGC-823 cells; test: p65 nuclear translocation, immunofluorescence, BGC-823; assay type: cell-based, human; conditions: BGC-823, 20 µM, 60 minutes before TNF-α
Summary of the method: as §2

[7] = test system: SGC-7901 or BGC-823 cells; test: Clonogenic assay; assay type: cell-based, human; conditions: 5 µM, 24 hours treatment, then 7 days in fresh medium
Summary of the method: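 SGC-7901 or BGC-823 cells were exposed to test compound (2.5 or 5 µM) or DMSO for 24 h. The medium was then replaced with fresh medium and colonies grew for 7 days before crystal violet staining and photography.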

[8] = test system: SGC-7901 and BGC-823 cells; test: Matrigel invasion assay; assay type: cell-based, human; conditions: 24 hours; Da0324 5 or 10 µM, curcumin 10 µM
Summary of the method: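 Transwell inserts were coated with Matrigel and air-dried for 2 h at room temperature. Cells at 1×10^6 cells/mL in serum-free RPMI-1640 with compound or DMSO were placed in the upper chamber, with RPMI-1640 plus 10% FBS below, for 24 h at 37°C. Cells on the lower surface were fixed, crystal violet-stained and counted by light microscopy as the mean of three fields, from three separate treatments.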

[9] = test system: SGC-7901 or BGC-823 cells; test: Cell cycle analysis by flow cytometry; assay type: cell-based, human; conditions: 24 hours
Summary of the method: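 Cells in RPMI-1640 with 10% FBS were exposed for 24 h to test compound (5 or 10 µM, or 20 µM for the reference) or DMSO. All cells were collected by trypsinization, PBS-washed, fixed in 75% ethanol for 1 h at −20°C, washed, and stained with PI for 15 min at 4°C in the dark. G0/G1, S and G2/M fractions were measured by FACS, from three separate treatments.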

[10] = test system: SGC-7901 or BGC-823 cells; test: Apoptosis by Annexin-V/PI flow cytometry; assay type: cell-based, human; conditions: 10 or 20 µM, 24 hours
Summary of the method: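 SGC-7901 or BGC-823 cells in RPMI-1640 with 10% FBS at 37°C, 5% CO2, were treated 24 h with test compound (10 or 20 µM), a reference compound (20 µM) or DMSO. Cells were collected, washed twice in PBS, then stained with Annexin-V for 10 min in the dark and with PI for 5 min, and analysed by FACS. Annexin+/PI− cells were scored early apoptotic and Annexin+/PI+ late apoptotic/dead; three separate treatments.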

[11] = test system: caspase 3, bcl-2, bax in SGC-7901 cells; test: Western blot of apoptosis-related proteins, SGC-7901; assay type: cell-based, human; conditions: SGC-7901, 10 µM, 24 hours
Summary of the method: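 SGC-7901 cells were exposed 24 h to DMSO, test compound (5, 10 or 20 µM) or a reference compound (20 µM). Lysates were cleared at 12,000× g, 4°C, and equal protein separated by SDS-PAGE. Blots were probed overnight for caspase 3, cleaved caspase 3, bax and bcl-2, with GAPDH as loading control. Bands were quantified by densitometry.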

SGC-7901 cells = test: MTT cell viability assay, SGC-7901; assay type: cell-based, human; conditions: read-out: IC50 values of compounds on cells, SGC-7901, 72 hours, SGC-7901 gastric cancer cells
Summary of the method: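 SGC-7901 cells were seeded at ~5,000/well and exposed 72 h to test compound at 0.096, 0.48, 2.4, 12 and 60 µM. MTT was added for 4 h, formazan dissolved in DMSO and absorbance read at 490 nm. Inhibition ratio = (1 − A treated/A DMSO control) × 100%. IC50, the concentration giving 50% inhibition of proliferation, was calculated by curve fitting.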

Absorption intensity of the spectrum in phosphate buffer (degradation) [1]	IC50 (SGC-7901 cells) [µM]	Compound	IC50 (GES-1 cells) [µM]	Phosphorylation of IKK and IκB-α stimulated by TNF-α [2]	Expression of p-IKK and p-IκB-α stimulated by TNF-α [3]	Nuclear p65 after TNF-α stimulation [4]	p65 red fluorescence in cell nuclei after TNF-α [5]	p65 nuclear translocation induced by TNF-α [6]	Colony formation [7]	Invasion through Matrigel [8]	Cells arrested in the G2/M phase ([9]; 10 µM) [%]	Number of early- and late-period apoptotic cells [10]	Caspase 3 level and cleavage [11]	Cells arrested in the G2/M phase ([9]; 20 µM)
–	–	COc1cccc(/C=C/C(=O)/C=C/c2cccc(OC)c2OC)c1OC [Compound B19, (1E,4E)-1,5-bis(2,3-dimethoxyphenyl)penta-1,4-dien-3-one]	3.7 ± 1.9	–	–	–	–	–	–	–	–	–	–	–
less degraded than curcumin	–	COc1ccc(OC)c(/C=C2\CC/C(=C\c3ccc(O)c(OC)c3)C2=O)c1 [Da0324, (2E,5E)-2-(2,5-dimethoxybenzylidene)-5-(4-hydroxy-3-methoxybenzylidene)cyclopentanone]	27.3 ± 8.2	significantly inhibit the phosphorylation of IKK and IκB-α	similarly inhibit the expression of p-IKK and p-IκB-α	did not significantly increase	the red fluorescence did not increase in the cell nuclei	could inhibit the p65 nuclear translocation	No colonies were visible	obviously inhibited the invasion	~30	significantly higher than those of the curcumin-treated cells	significantly reduced caspase 3 and induced its cleavage	–
–	7.8 ± 1.8	Cc1ccc2nc(NCCN)c3ncc(C)n3c2c1 [BMS345541, reference compound]	9.8 ± 2.5	–	–	did not significantly increase	–	could inhibit the p65 nuclear translocation	–	–	–	–	–	–
significantly decreased	–	COc1cc(/C=C/C(=O)CC(=O)/C=C/c2ccc(O)c(OC)c2)ccc1O [CUR, curcumin, reference compound]	29.1 ± 3.8	–	–	–	–	–	no significant effects	could similarly inhibit cell invasion	–	–	–	~ 10%
